Measured values taken from PMC11406655 (Therapeutic Advances in Hematology, 2024).
Where “and” joins values, the source holds several entries; their conditions need not be identical. Equal entries are not always repeated.

Assays:
Format in all cases: in vivo, human
[1] = test system: symmetrical dimethylarginine (SDMA) in bone marrow biopsies; assay: SDMA in bone marrow biopsies by immunohistochemistry; settings: for Mean percentage decrease in SDMA in bone marrow biopsies: after 29 days of treatment
Procedure, shortened: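 Adults with relapsed/refractory MDS, CMML or secondary AML took the test compound orally once daily (400 or 300 mg) with water only, every day of 28-day cycles. Bone marrow biopsies were taken predose and 29 days after treatment began, formalin-fixed and paraffin-embedded. SDMA loss was assessed by immunohistochemistry.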

[2] = Plasma pharmacokinetics of GSK3326595
[3] = test system: patients with relapsed and/or refractory MDS, CMML, or AML; assay: Safety: adverse events, dose-limiting toxicities and deaths
Procedure, shortened: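 Open-label, multicenter part 1 in adults with relapsed/refractory MDS, CMML or secondary AML. The 300 mg dose-expansion cohort took the test compound orally once daily with water only, at about the same time (±4 h), on every day of 28-day cycles. Deaths were split into ⩽30 days or >30 days after the last dose. The analysis covered all patients given at least one dose.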

SMILES: CC(=O)N1CCC(Nc2cc(C(=O)NC[C@H](O)CN3CCc4ccccc4C3)ncn2)CC1 [GSK3326595]
- Mean percentage decrease in SDMA in bone marrow biopsies ([1]; 300-mg cohort, 7 patients): 84.63%
- Mean percentage decrease in SDMA in bone marrow biopsies ([1]; 400-mg cohort, 4 patients): 85.75%
- Maximum observed decrease in tumor SDMA ([1]; day 29, 300-mg cohort): 97.8%
- Maximum observed decrease in tumor SDMA ([1]; day 29, 400-mg cohort): 100%
- Dose proportionality of exposure ([2]; 300 and 400 mg): dose-proportional
- half-life ([2]; human, plasma, po, 400 mg): 240 to 360 min
- Tmax ([2]; human, plasma, po, 400 mg, Tmax, 300 and 400 mg once daily): ~2 h
- Died (during the study) ([3]; 300 mg, n = 17): 14 (82%) n (%)
- GSK3326595-related TEAE: AE leading to study treatment withdrawn ([3]; 300 mg, n = 17): 2 (12) n (%)
- GSK3326595-related TEAE: Anemia ([3]; 300 mg, n = 17): 2 (12) n (%)
- GSK3326595-related TEAE: Any SAE ([3]; 300 mg, n = 17): 3 (18) n (%)
- GSK3326595-related TEAE: Any TEAEs ([3]; 300 mg, n = 17): 13 (76) n (%)
- GSK3326595-related TEAE: Any grade 3/4 TEAE ([3]; 300 mg, n = 17): 8 (47%) n (%) and 8 (47) n (%)
- GSK3326595-related TEAE: Decreased appetite ([3]; 300 mg, n = 17): 3 (18) n (%)
- GSK3326595-related TEAE: Decreased platelet count ([3]; 300 mg, n = 17): 5 (29) n (%)
- GSK3326595-related TEAE: Dysgeusia ([3]; 300 mg, n = 17): 4 (24) n (%)
- GSK3326595-related TEAE: Fatal SAE ([3]; 300 mg, n = 17): 1 (6) n (%)
- GSK3326595-related TEAE: Fatigue ([3]; 300 mg, n = 17): 2 (12) n (%)
- GSK3326595-related TEAE: Nausea ([3]; 300 mg, n = 17): 4 (24) n (%)
- GSK3326595-related TEAE: Neutrophil count decreased ([3]; 300 mg, n = 17): 2 (12) n (%)
- GSK3326595-related TEAE: Thrombocytopenia ([3]; 300 mg, n = 17): 2 (12) n (%)
- TEAE: AE leading to dose interruption ([3]; 300 mg, n = 17): 10 (59) n (%)
- TEAE: AE leading to dose reduction ([3]; 300 mg, n = 17): 1 (6) n (%)
- TEAE: AE leading to study treatment withdrawn ([3]; 300 mg, n = 17): 3 (18) n (%)
- TEAE: Anemia ([3]; 300 mg, n = 17): 7 (41) n (%)
- TEAE: Any AE ([3]; 300 mg, n = 17): 17 (100) n (%)
- TEAE: Any SAE ([3]; 300 mg, n = 17): 12 (71) n (%)
- TEAE: Decreased appetite ([3]; 300 mg, n = 17): 4 (24) n (%)
- TEAE: Decreased platelet count ([3]; 300 mg, n = 17): 8 (47) n (%)
- TEAE: Diarrhea ([3]; 300 mg, n = 17): 7 (41) n (%)
- TEAE: Dysgeusia ([3]; 300 mg, n = 17): 7 (41) n (%)
- TEAE: Dyspnea ([3]; 300 mg, n = 17): 6 (35) n (%)
- TEAE: Fatal SAE ([3]; 300 mg, n = 17): 5 (29%) n (%) and 5 (29) n (%)
- TEAE: Fatigue ([3]; 300 mg, n = 17): 6 (35) n (%)
- TEAE: Nausea ([3]; 300 mg, n = 17): 5 (29) n (%)
- Died (during the study) ([3]; 400 mg, n = 13): 11 (85%) n (%)
- GSK3326595-related TEAE: AE leading to study treatment withdrawn ([3]; 400 mg, n = 13): 0 n (%)
- GSK3326595-related TEAE: Anemia ([3]; 400 mg, n = 13): 1 (8) n (%)
- GSK3326595-related TEAE: Any SAE ([3]; 400 mg, n = 13): 3 (23) n (%)
- GSK3326595-related TEAE: Any TEAEs ([3]; 400 mg, n = 13): 9 (69) n (%)
- GSK3326595-related TEAE: Any grade 3/4 TEAE ([3]; 400 mg, n = 13): 5 (38%) n (%) and 5 (38) n (%)
- GSK3326595-related TEAE: Decreased appetite ([3]; 400 mg, n = 13): 1 (8) n (%)
- GSK3326595-related TEAE: Decreased platelet count ([3]; 400 mg, n = 13): 3 (23) n (%)
- GSK3326595-related TEAE: Dysgeusia ([3]; 400 mg, n = 13): 3 (23) n (%)
- GSK3326595-related TEAE: Fatal SAE ([3]; 400 mg, n = 13): 0 n (%)
- GSK3326595-related TEAE: Fatigue ([3]; 400 mg, n = 13): 4 (31) n (%)
- GSK3326595-related TEAE: Nausea ([3]; 400 mg, n = 13): 2 (15) n (%)
- GSK3326595-related TEAE: Neutrophil count decreased ([3]; 400 mg, n = 13): 2 (15) n (%)
- GSK3326595-related TEAE: Thrombocytopenia ([3]; 400 mg, n = 13): 1 (8) n (%)
- TEAE: AE leading to dose interruption ([3]; 400 mg, n = 13): 10 (77) n (%)
- TEAE: AE leading to dose reduction ([3]; 400 mg, n = 13): 5 (38) n (%)
- TEAE: AE leading to study treatment withdrawn ([3]; 400 mg, n = 13): 4 (31) n (%)
- TEAE: Anemia ([3]; 400 mg, n = 13): 3 (23) n (%)
- TEAE: Any AE ([3]; 400 mg, n = 13): 13 (100) n (%)
- TEAE: Any SAE ([3]; 400 mg, n = 13): 11 (85) n (%)
- TEAE: Decreased appetite ([3]; 400 mg, n = 13): 5 (38) n (%)
- TEAE: Decreased platelet count ([3]; 400 mg, n = 13): 4 (31) n (%)
- TEAE: Diarrhea ([3]; 400 mg, n = 13): 6 (46) n (%)
- TEAE: Dysgeusia ([3]; 400 mg, n = 13): 3 (23) n (%)
- TEAE: Dyspnea ([3]; 400 mg, n = 13): 5 (38) n (%)
- TEAE: Fatal SAE ([3]; 400 mg, n = 13): 9 (69%) n (%) and 9 (69) n (%)
- TEAE: Fatigue ([3]; 400 mg, n = 13): 7 (54) n (%)
- TEAE: Nausea ([3]; 400 mg, n = 13): 4 (31) n (%)
- Deaths >30 days from last dose of study treatment (number) ([3]; 300-mg cohort): 6
- Deaths ⩽30 days from last dose of study treatment (number) ([3]; 300-mg cohort): 8
- Deaths >30 days from last dose of study treatment (number) ([3]; 400-mg cohort): 5
- Deaths ⩽30 days from last dose of study treatment (number) ([3]; 400-mg cohort): 6
- Deaths >30 days from last dose of study treatment ([3]; Total, N = 30): 11 (37%) n (%)
- Deaths ⩽30 days from last dose of study treatment ([3]; Total, N = 30): 47%
- Died (during the study) ([3]; Total, N = 30): 25 (83%) n (%)
- GSK3326595-related AE: decreased platelet count ([3]; Total, N = 30): 27%
- GSK3326595-related AE: dysgeusia ([3]; Total, N = 30): 23%
- GSK3326595-related AE: fatigue ([3]; Total, N = 30): 20%
- GSK3326595-related AE: nausea ([3]; Total, N = 30): 20%
- GSK3326595-related TEAE with maximum grade of 3 or 4: decreased neutrophil count ([3]; Total, N = 30): 4 (13%) n (%)
- GSK3326595-related TEAE with maximum grade of 3 or 4: decreased platelet count ([3]; Total, N = 30): 6 (20%) n (%)
- GSK3326595-related TEAE with maximum grade of 3 or 4: thrombocytopenia ([3]; Total, N = 30): 3 (10%) n (%)
- GSK3326595-related TEAE: AE leading to study treatment withdrawn ([3]; Total, N = 30): 2 (7) n (%)
- GSK3326595-related TEAE: Anemia ([3]; Total, N = 30): 3 (10%) n (%) and 3 (10) n (%)
